Assay outcomes as filed in PubChem BioAssay.
Compounds with a hit are over-represented: about 2.4% of the library has one in this group of screens.
Measles CPE – protection of cells from measles virus. hit rate 1.5% among 140,000. protection (pct of control), % at 4 µM. Measles virus-infected cells, CPE protection, absorbance; in the data active means protection mostly above about 24%, no sharp cut-off; inactive means mostly below about 26%
Arbovirus inh – arbovirus infection inhibition. arbovirus infection cell-based antiviral screen. inhibition, % at 10 µM. hit rate 0.37% among 200,000; in the data active means inhibition above about 30%
Rad51 HR inh – blocks human Rad51 in homologous recombination. Q06609. hRad51 DNA strand exchange, fluorescence dequenching. inhibition, % at 10 µM. hit rate 0.085% among 200,000;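 active means inhibition above 40% at the single screening dose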;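 further: 0% = DMSO control wells and 100% = blanks with heterologous ssDNA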
Target sequence (Q06609 whole entry, looked up): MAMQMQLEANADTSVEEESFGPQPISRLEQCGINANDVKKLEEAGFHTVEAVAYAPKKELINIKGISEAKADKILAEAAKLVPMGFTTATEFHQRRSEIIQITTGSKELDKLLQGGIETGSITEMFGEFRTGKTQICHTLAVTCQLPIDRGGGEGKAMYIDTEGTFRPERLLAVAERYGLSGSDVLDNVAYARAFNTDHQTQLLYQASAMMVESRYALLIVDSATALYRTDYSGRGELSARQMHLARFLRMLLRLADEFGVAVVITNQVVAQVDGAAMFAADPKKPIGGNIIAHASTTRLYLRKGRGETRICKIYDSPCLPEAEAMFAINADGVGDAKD
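Read-out basis: percent inhibition relative to plate controls and blanks / Assay system: human Rad51 nucleoprotein filaments preassembled on unlabelled ssDNA / Timing: filaments 15 min 37 °C, then compound 30 min / Control set: per-plate controls and blanks / Technique: fluorescence dequenching at 485/520 nm / Compound: 10 µM final, single point / Also added: Fluorescein- and BHQ1-tagged 47-mer duplex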
Efa HMGR inh – E. faecalis class II HMG-CoA reductase inhibition | hit rate 0.41% among 190,000 | AID 1066 | inhibition, % at 10 µM | purified E. faecalis HMGR, NADPH absorbance 340 nm kinetic;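 active means inhibition above a set limit, the median over all tested compounds plus 3 SD, cut at about 9.5% in these data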;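 further: enzyme runs in reverse so mevalonate oxidation gives rising NADPH absorbance; 0% = complete reaction with DMSO and 100% = background rate lacking mevalonate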
Yeast lifespan up – extends the lifespan of yeast. S. cerevisiae growth with nicotinamide, OD615; deaD strain in restrictive glucose medium. inhibition of the nicotinamide effect, % at 10 µM. hit rate 0.68% among 130,000. AID 775;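 active means inhibition above a set limit, placed 3 SD over the median of all compounds, cut at about 26% in these data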;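 further: 0% = nicotinamide-treated wells and 100% = cells grown without nicotinamide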
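assay system = DeaD-strain S. cerevisiae | buffer or medium = restrictive glucose medium | reagent = 1.5 mM nicotinamide | compound = 10 µM single point, 0.25% DMSO | incubation = 48 h compound exposure at 30 °C, humidified | signal = OD615 measurement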
BB579 growth dn – yeast BB579 growth reduction in restrictive medium; AID 804; hit rate 0.51% among 140,000; inhibition, % at 10 µM; S. cerevisiae BB579 growth, OD615, 48 h;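 active means inhibition above a set limit, 3 SD over the mean compound inhibition, cut at about 44% in these data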
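Assay system – yeast BB579 (DeaD) · Dosing – single compound dose of 10 µM, 0.25% DMSO final · Detection – OD615 turbidity measurement · Buffer or medium – CSMM-D restrictive synthetic medium containing dextrose (glucose) · Benchmarks – positive control amphotericin B 10 µg/mL · Incubation – 48 h exposure, 30 °C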
The depositor's hits bear a star; nt = no result shown.

SMILES | Measles CPE | Arbovirus inh | Rad51 HR inh | Efa HMGR inh | Yeast lifespan up | BB579 growth dn
O=C(O)c1ccccc1CSc1nc2ccccc2n1Cc1ccccc1C(=O)O | nt | 8 | nt | 11* | nt | nt
Cc1onc(-c2c(Cl)cccc2Cl)c1-c1nc2cc(Cl)ccc2c(=O)o1 | nt | nt | -4 | nt | nt | nt
CCOC(=O)c1sc2nc3c(SCC(=O)O)cc(C(=O)c4ccccc4O)cn3c(=O)c2c1C | nt | 4 | -12 | 2 | nt | nt
Cc1cccc(C(=O)N2CCN=C2SCc2ccc([N+](=O)[O-])cc2)c1 | nt | -3 | -5 | -3 | nt | nt
Cc1csc(NC(=O)C2CCN(S(=O)(=O)c3cccs3)CC2)n1 | nt | 6 | 2 | -2 | nt | nt
O=c1[nH][nH]cc1C=Nc1ccccc1Cl | nt | 2 | -1 | -3 | nt | nt
COc1ccc(C(CNC(=O)c2cccc(Br)c2)N2CCCC2)cc1 (configuration not stated) | 5 | -2 | 11 | 3 | 123* | -36
Cc1nn2c(-c3ccncc3)nnc2c2ccccc12 | 9 | -3 | 4 | -5 | -13 | 89*
COc1ccc(N2C(=O)CC(NCc3ccc(F)cc3)C2=O)cc1 (configuration not stated) | 10 | -1 | 0 | -6 | nt | -14
O=C(O)c1cc(N/N=C/c2ccc(OCc3ccccc3)cc2)ccc1Cl | nt | 39* | -19 | -5 | nt | nt
O=C(O)c1oc2ccccc2c1-n1cccc1 | 27* | 9 | -5 | -3 | 5 | -34
CCCCN1C(=O)C(O)(CC(=O)c2c(C)n[nH]c2C)c2cc(Br)ccc21 (configuration not stated) | 73* | -3 | -1 | -2 | -10 | -25
Cc1n[nH]c(=O)nc1NCc1ccc(Cl)cc1 | 36* | 5 | 4 | -3 | -11 | -28
CCN(CC)C(=S)NC(=O)Cc1ccccc1 | nt | 7 | -35 | 3 | nt | nt
CCN(C(=S)Nc1cc(S(=O)(=O)N2CCOCC2)ccc1Cl)c1cccc2ccccc12 | 6 | -24 | -4 | -2 | -1 | -23
Cc1cc(NC(=O)CSc2nncn2-c2ccccc2)no1 | nt | 5 | -6 | -5 | nt | nt
CC(=O)C1=C(S(=O)(=O)c2ccc(C)cc2)CS(=O)(=O)C1 | nt | 2 | 1 | 1 | nt | nt
COC(=O)c1ccc(C(=O)OC)c(NC2=NS(=O)(=O)c3ccccc32)c1 | 7 | -1 | -1 | -6 | 2 | -70
c1ccc2ncc(-n3cnnn3)cc2c1 | 38* | -4 | -5 | -4 | -4 | -86
O=C(CSc1nc(-c2ccc(F)cc2)nc2ccc(F)cc12)Nc1cccc(C(=O)O)c1 | nt | 5 | nt | 4 | nt | nt
CC(C)C(OC(=O)/C=C/c1ccc2c(c1)OCO2)C(=O)NC(N)=O (configuration not stated) | nt | -5 | 0 | -2 | nt | nt
O=C(CCn1ccnc1)Nc1ccc2ccccc2c1 | nt | 3 | 2 | 4 | nt | nt
O=C(N/N=C/c1ccc[nH]1)c1ccccc1O | nt | -5 | -1 | 10* | nt | nt
Cc1ccc(C)c(N2CCN(C(=O)Cc3ccc(-n4c(=O)[nH]c5ccsc5c4=O)cc3)CC2)c1 | 3 | 36* | -2 | -3 | 0 | -47
CCN(CC)C(=O)C(Sc1ccccc1)c1ccccc1 (configuration not stated) | 61* | 1 | 0 | -4 | -8 | -8
Cc1cc(C(=O)COC(=O)c2ccc[nH]c2=O)c(C)n1C1CC1 | 20 | 3 | nt | -1 | 29* | -6
CCn1cc(/C=N\NC(=O)c2ccc(F)cc2)cn1 | 29* | 4 | nt | -6 | 5 | -11
Nc1ccc2nc(-c3ccccc3)[nH]c2c1 | 57* | -14 | -16 | -7 | -28 | -1
Cc1ccc(C(=O)N/C(=C\c2sccc2C)C(=O)NCc2ccncc2)cc1 | 6 | 6 | 4 | -4 | 0 | -17
